Measurements taken from ChEMBL document CHEMBL1154449, “Synthesis, characterization and in vitro antibacterial activity of thiourea and urea derivatives of steroids” (2008).
In brackets after ≈: the same amount, converted by molar mass.

Experiments:
[1] = system: Staphylococcus aureus; test: Antibacterial activity against Staphylococcus aureus at 1 mg/disk after 18 hrs at 36 degC by disk diffusion method; assay type: functional
How it was run: (§1)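 Disk diffusion. Strains were subcultured in BHI for 18 h at 37 °C, then suspended in saline by McFarland to about […] CFU/mL. The suspension was mixed with sterile antibiotic agar at 40 °C and poured onto plates, and 6.0 mm paper disks were applied. Test compound stock was made in DMSO and diluted to several concentrations applied to disks. Chloramphenicol disks served as positive control and DMSO disks as negative control. Inhibition zone (mm) was read after 18 h at 36 °C.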

[2] = system: Streptococcus pyogenes; test: Antibacterial activity against Streptococcus pyogenes at 1 mg/disk after 18 hrs at 36 degC by disk diffusion method; assay type: functional; how it was run: as §1
[3] = system: Salmonella typhimurium; test: Antibacterial activity against Salmonella Typhimurium at 1 mg/disk after 18 hrs at 36 degC by disk diffusion method; assay type: functional, Salmonella enterica subsp. enterica serovar Typhimurium; how it was run: as §1
[4] = system: Escherichia coli; test: Antibacterial activity against Escherichia coli at 1 mg/disk after 18 hrs at 36 degC by disk diffusion method; assay type: functional; how it was run: as §1
[5] = system: Staphylococcus aureus; test: Antibacterial activity against Staphylococcus aureus after 18 hrs at 37 degC by microdilution method; assay type: functional; settings: in the assay text read “macrodilution” for “microdilution”
[6] = system: Streptococcus pyogenes; test: Antibacterial activity against Streptococcus pyogenes after 18 hrs at 37 degC by microdilution method; assay type: functional; settings: in the assay text read “macrodilution” for “microdilution”
[7] = system: Salmonella typhimurium; test: Antibacterial activity against Salmonella Typhimurium after 18 hrs at 37 degC by microdilution method; assay type: functional, Salmonella enterica subsp. enterica serovar Typhimurium; settings: Salmonella enterica, in the assay text read “macrodilution” for “microdilution”
[8] = system: Escherichia coli; test: Antibacterial activity against Escherichia coli after 18 hrs at 37 degC by microdilution method; assay type: functional
[9] = system: Staphylococcus aureus; test: Antibacterial activity against Staphylococcus aureus at 30 ug/disk after 18 hrs at 36 degC by disk diffusion method; assay type: functional; settings: read-out: IZ
How it was run: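 S. aureus subcultured in BHI medium 18 h at 37 °C, then suspended in saline per McFarland protocol; suspension mixed with sterile antibiotic agar at 40 °C and poured as plates. Paper disks (6.0 mm) loaded with DMSO-dissolved compound at graded concentrations; chloramphenicol disk positive control, DMSO disk negative control. Inhibition zone diameter (mm) read after 18 h at 36 °C.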

[10] = system: Streptococcus pyogenes; test: Antibacterial activity against Streptococcus pyogenes at 30 ug/disk after 18 hrs at 36 degC by disk diffusion method; assay type: functional; settings: read-out: IZ; how it was run: as §1
[11] = system: Salmonella typhimurium; test: Antibacterial activity against Salmonella Typhimurium at 30 ug/disk after 18 hrs at 36 degC by disk diffusion method; assay type: functional, Salmonella enterica subsp. enterica serovar Typhimurium; settings: Salmonella enterica, read-out: IZ; how it was run: as §1
[12] = system: Escherichia coli; test: Antibacterial activity against Escherichia coli at 30 ug/disk after 18 hrs at 36 degC by disk diffusion method; assay type: functional; settings: read-out: IZ; how it was run: as §1

For `CC[C@H](/C=C/[C@@H](C)[C@H]1CC[C@H]2[C@@H]3C4=C[C@]5(C[C@@H](Cl)CC[C@]5(C)[C@H]3CC[C@]12C)NC(=S)N4)C(C)C`, the “inhibition zone (IZ)” value [1] was 19.7 mm, the “inhibition zone (IZ)” value [2] was 23.2 mm and the “inhibition zone (IZ)” value [3] was 18.7 mm. For the same compound, the “inhibition zone (IZ)” value [4] was 20.7 mm, the MIC [5] was 64 µg/mL (≈ 127 µM) and the MIC [6] was 64 µg/mL (≈ 127 µM). For the same compound, the MIC [7] was 32 µg/mL (≈ 63.6 µM) and the MIC [8] was 32 µg/mL (≈ 63.6 µM).

`O=C(N[C@H](CO)[C@H](O)c1ccc([N+](=O)[O-])cc1)C(Cl)Cl` [CHLORAMPHENICOL] was tested, and the zone of inhibition at 30 µg/disc [9] was 21 mm, the zone of inhibition at 30 µg/disc [10] was 22.2 mm and the zone of inhibition at 30 µg/disc [11] was 25.2 mm. The zone of inhibition at 30 µg/disc [12] was 20 mm.

For `CC[C@H](/C=C/[C@@H](C)[C@H]1CC[C@H]2[C@@H]3C4=C[C@]5(C[C@@H](OC(C)=O)CC[C@]5(C)[C@H]3CC[C@]12C)NC(=O)N4)C(C)C`, the “inhibition zone (IZ)” value [1] was 14.4 mm, the “inhibition zone (IZ)” value [2] was 12.4 mm and the “inhibition zone (IZ)” value [3] was 15.2 mm. The “inhibition zone (IZ)” value [4] was 16.3 mm, the MIC [5] was 64 µg/mL (≈ 125 µM) and the MIC [6] was 128 µg/mL (≈ 251 µM). The MIC [7] was 128 µg/mL (≈ 251 µM) and the MIC [8] was 64 µg/mL (≈ 125 µM).

With `CC[C@H](/C=C/[C@@H](C)[C@H]1CC[C@H]2[C@@H]3C4=C[C@]5(C[C@@H](OC(C)=O)CC[C@]5(C)[C@H]3CC[C@]12C)NC(=S)N4)C(C)C` the “inhibition zone (IZ)” value [1] was 22.5 mm, the “inhibition zone (IZ)” value [2] was 21.6 mm and the “inhibition zone (IZ)” value [3] was 19.4 mm. The “inhibition zone (IZ)” value [4] was 23.4 mm, the MIC [5] was 32 µg/mL (≈ 60.7 µM) and the MIC [6] was 64 µg/mL (≈ 121 µM). The MIC [7] was 32 µg/mL (≈ 60.7 µM) and the MIC [8] was 32 µg/mL (≈ 60.7 µM).

In the case of `CC[C@H](/C=C/[C@@H](C)[C@H]1CC[C@H]2[C@@H]3C4=C[C@]5(C[C@@H](Cl)CC[C@]5(C)[C@H]3CC[C@]12C)NC(=O)N4)C(C)C`, the “inhibition zone (IZ)” value [1] is reported as 16.8 mm, the “inhibition zone (IZ)” value [2] is reported as 15.2 mm and the “inhibition zone (IZ)” value [3] is reported as 14.4 mm. The “inhibition zone (IZ)” value [4] was 14.8 mm, the MIC [5] was 64 µg/mL (≈ 131 µM) and the MIC [6] was 128 µg/mL (≈ 263 µM). The MIC [7] was 128 µg/mL (≈ 263 µM) and the MIC [8] was 128 µg/mL (≈ 263 µM).

For `CC(C)CCC[C@@H](C)[C@H]1CC[C@H]2[C@@H]3CC=C4C[C@@H](O)CC[C@]4(C)[C@H]3CC[C@]12C` [CHOLESTEROL], the “inhibition zone (IZ)” value [1] was 9.2 mm, the “inhibition zone (IZ)” value [2] was 7.8 mm and the “inhibition zone (IZ)” value [3] was 8.2 mm. For the same compound, the “inhibition zone (IZ)” value [4] was 9 mm, the MIC [5] was 512 µg/mL (≈ 1320 µM) and the MIC [6] was 512 µg/mL (≈ 1320 µM). The MIC [7] was 512 µg/mL (≈ 1320 µM) and the MIC [8] was 512 µg/mL (≈ 1320 µM).
